Platelet DG rel: modulates dense granule release in human platelets; human platelet-rich plasma, SFLLRN dense granule ATP release, luminescence; inhibition, %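 (compounds screened at 7.5 µM in platelet-rich plasma)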; 0.22% of 300,000 active;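 active means mean replicate score, as percent of positive control, at or above 50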
SENP8 block-1: inhibitors of human SENP8 protease; purified SENP8, Z-RLRGG-aminoluciferin cleavage, luminescence; Q96LD8; 1.2% of 330,000 active; inhibition, % at 10 µM; AID 2540; in the data active means inhibition above about 50%
Target sequence (Q96LD8 whole entry, looked up): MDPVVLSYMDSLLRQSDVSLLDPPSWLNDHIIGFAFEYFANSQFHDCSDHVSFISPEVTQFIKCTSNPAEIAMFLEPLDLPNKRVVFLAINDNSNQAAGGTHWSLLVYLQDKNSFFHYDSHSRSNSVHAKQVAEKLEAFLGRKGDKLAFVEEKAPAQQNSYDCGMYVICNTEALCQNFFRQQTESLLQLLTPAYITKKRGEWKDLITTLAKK
SENP7 inh: SENP7 protease inhibition | recombinant SENP7, Z-RLRGG-aminoluciferin luminescence, 40 min | inhibition, % at 5 µM | AID 434973 | 1.5% of 330,000 active | Q9BQF6;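 active means inhibition above about 50% at the single test dose, limit read from the data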;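 further: plate controls were DMSO with enzyme for no effect and no enzyme buffer wells for full effect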
SENP6 block: SENP6 protease inhibition; Q9GZR1; Recombinant SENP6 catalytic domain, aminoluciferin luminescence; inhibition, % at 10 µM; 1.8% of 330,000 active; AID 2599;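 active means inhibition above about 50% at the single tested dose, limit read from the data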;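 further: plate controls were DMSO wells with enzyme for no effect and DMSO wells lacking enzyme for full effect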
SENP1 inh: inhibitors of human SENP1 SUMO protease catalytic domain; recombinant SENP1 catalytic domain, CyPet-SUMO1-YPet FRET cleavage; inhibition, % at 10 µM; 0.21% of 360,000 active; AID 624204;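 active means inhibition at least 30% at 10 µM, raw YFP signal under a set limit, fluorescence ratio 0.5 to 1.5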;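 further: 0% = enzyme with DMSO and 100% = no enzyme wells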
Target sequence (Q9P0U3 419-644 limits assumed): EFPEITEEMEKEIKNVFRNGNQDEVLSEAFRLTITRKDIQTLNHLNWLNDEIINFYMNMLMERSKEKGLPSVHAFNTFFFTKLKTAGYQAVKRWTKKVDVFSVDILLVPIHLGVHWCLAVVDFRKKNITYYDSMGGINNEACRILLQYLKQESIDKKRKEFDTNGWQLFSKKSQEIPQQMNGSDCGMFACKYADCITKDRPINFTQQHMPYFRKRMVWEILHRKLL
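Compound: 10 µM single point, 0.5% DMSO; Test system: hSENP1 catalytic domain, recombinant; Timing: 50 min reaction at room temperature; Technique: FRET, CFP and YFP emission; Control set: no-enzyme wells low, DMSO-plus-enzyme wells high control.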
SENP8 block-2: SENP8 (human) protease inhibition | Q96LD8 | recombinant SENP8, Nedd8 substrate fluorescence | inhibition, % at 20 µM | 0.64% of 360,000 active; in the data active means inhibition mostly above about 40%, no sharp cut-off; inactive means mostly below about 27%
SENP8 confirm: human SENP8 inhibition, confirmed; shares compounds with SENP7 inh; Recombinant SENP8, Z-RLRGG-aminoluciferin luminescence, 60 min; inhibition, % at 12.5 µM; 40% of 6,200 active;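 active means mean inhibition across replicates above about 50%, limit read from the data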
SENP6 conf: confirmation of human SENP6 protease inhibitors; AID 488915; shares compounds with SENP7 inh; recombinant SENP6, Z-RLRGG-aminoluciferin luminescence; 58% of 6,200 active; inhibition, % at 12.5 µM
SENP7 conf: confirmation of human SENP7 protease inhibitors | shares compounds with SENP7 inh | recombinant SENP7, Z-RLRGG-aminoluciferin luminescence, 40 min | inhibition, % at 12.5 µM | 69% of 6,200 active | AID 488917
Casp3 select: selectivity test for SENP inhibitors: human caspase-3 inhibition; shares compounds with SENP7 inh; purified caspase-3, Z-DEVD-aminoluciferin luminescence, 60 min; inhibition, % at 12.5 µM; 60% of 6,200 active;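 active means mean inhibition above about 50%, limit read from the data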;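 further: plate controls were enzyme with DMSO for no effect and wells without caspase-3 for full effect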
Target sequence (P42574 28-227 limits assumed): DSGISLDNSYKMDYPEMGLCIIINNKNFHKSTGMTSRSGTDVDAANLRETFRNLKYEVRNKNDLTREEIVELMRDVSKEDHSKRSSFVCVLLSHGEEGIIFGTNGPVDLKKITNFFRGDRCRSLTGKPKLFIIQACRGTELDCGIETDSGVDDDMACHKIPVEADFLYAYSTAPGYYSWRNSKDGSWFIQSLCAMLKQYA
Luc interf: counter-screen for SENP inhibitors: luminescence interference; inhibition, % at 12.5 µM; shares compounds with SENP7 inh; Pre-incubated SENP8/Z-RLRGG-aminoluciferin, luciferase luminescence interference; 39% of 6,200 active;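 active means mean inhibition above about 50% when retested at one dose, limit read from the data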;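 further: plate controls were DMSO wells with completed reaction for no effect and substrate without enzyme for full effect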
* = called active by the depositor; x = not tested or not shown. Rows were chosen to be rich in hits. Some 2.6% of all compounds tested hit in one or more screens of this group.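 How the source made its calls, unless noted: active means mean inhibition above about 50% in the one-dose retest (limit read from the data); inactive means the rest.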

SMILES	Platelet DG rel	SENP8 block-1	SENP7 inh	SENP6 block	SENP1 inh	SENP8 block-2	SENP8 confirm	SENP6 conf	SENP7 conf	Casp3 select	Luc interf
O=C(/C=C\Nc1cccc(F)c1)c1cccs1	17.4	88.8*	92.4*	94.4*	-82.9	-283.9	95.6*	96.9*	102.0*	93.3*	94.8*
Cc1c(C(=O)Nc2ccc3c(c2)OCO3)oc2ccccc12	-3.5	58.4*	67.3*	70.3*	1.1	2.2	75.0*	74.6*	92.5*	59.0*	64.6*
Cc1ccc(/C=N/Nc2ccc3ccccc3n2)o1	x	85.0*	88.3*	78.7*	-16.9	-457.4	92.8*	92.8*	100.0*	91.7*	85.1*
Cc1cccc(NCc2nc3ccccc3n2Cc2ccccc2)c1	-1.8	22.7	27.2	57.9*	3.1	-0.7	29.4	26.3	57.9*	25.4	34.8
Cc1ccc(Nc2nc(=O)c3cc([N+](=O)[O-])ccc3s2)cc1	-1.5	-0.3	-3.7	-9.3	1.6	32.6	x	x	x	x	x
N=C1/C(=C/c2cccs2)C(=O)N=C2SN=C(SCc3ccccc3)N12	1.6	29.5	19.2	65.9*	1.2	26.8	46.8	59.4*	31.0	14.9	33.1
CCO/C=C1/C(=O)N(Cc2ccccc2)C(=O)c2ccccc21	8.5	89.7*	81.0*	94.4*	-34.6	-407.9	81.7*	96.6*	85.8*	97.7*	6.8
COc1ccc(S(=O)(=O)N2CCN(Cc3c[nH]c4ccccc34)CC2)cc1	2.2	0.6	-1.1	14.7	4.6	24.4	x	x	x	x	x
COC(=O)c1cc(S(=O)(=O)N2CCN(c3cccc(OC)c3)CC2)cn1C	-0.6	9.2	2.1	-0.8	0.1	3.8	x	x	x	x	x
COc1ccc(-n2nc3cc(C)c(N)c(Br)c3n2)cc1	30.3	40.2	43.8	62.9*	-5.0	-482.0	11.6	38.3	53.2*	5.9	6.6
N/C(=N\OC(=O)COc1ccccc1Cl)c1ccccn1	x	x	x	x	-2.4	17.5	x	x	x	x	x
O=C(Nc1cccnc1)c1noc2c1CCCC2	4.1	-10.9	15.7	22.9	-1.6	-0.1	x	x	x	x	x
CCCCNC(=O)c1cccc(S(=O)(=O)N2CC3(C)CC2CC(C)(C)C3)c1 (stereo unspecified)	x	7.5	3.5	-2.8	-0.3	16.0	x	x	x	x	x
Nc1nnc(SCC(=O)NNC(=O)c2ccc(F)cc2)s1	x	0.3	2.3	-5.2	0.7	15.8	x	x	x	x	x
C(=N\N=C\c1cccs1)/c1cccs1	1.4	39.9	52.0*	56.8*	1.9	21.0	28.1	60.7*	87.3*	61.9*	37.9
Cc1csc2nc(CSc3nc4ccccc4o3)c(Br)n12	-0.5	15.8	-0.6	55.7*	-17.3	14.1	28.9	29.9	55.2*	20.2	12.3
O=C(Nc1cccc([N+](=O)[O-])c1)c1[nH]ncc1Cl	0.3	74.2*	81.4*	81.0*	4.0	14.0	66.7*	61.3*	90.9*	77.3*	54.2*
Nc1ncnc2c1ncn2[C@@H]1O[C@H](C(=O)N2CCN(c3ccc(Cl)cn3)CC2)[C@@H](O)[C@H]1O	x	x	x	x	-0.1	-136.6	x	x	x	x	x
CC(=O)c1sc(NC(=O)C2COc3ccccc3O2)nc1C (stereo unspecified)	-5.4	28.7	18.9	52.0*	0.5	-45.5	20.4	24.0	62.1*	62.2*	51.2*
O=C(NCC1CCCO1)c1ccc2c3n(nc2c1)-c1ccccc1CO3 (stereo unspecified)	12.1	10.7	-3.5	14.8	-2.9	-184.3	x	x	x	x	x
O=C(/C=C/c1ccccc1)Nc1scc(-c2ccccc2)c1C(=O)O	-1.6	x	x	x	1.3	-3.3	x	x	x	x	x
CCOC(=O)c1sc(NC(C)=O)cc1C	7.8	0.7	1.7	-6.8	0.9	3.6	x	x	x	x	x
COc1ccc(C2=NN3C(C2)c2ccccc2OC32C(=O)N(C)c3ccccc32)cc1 (stereo unspecified)	4.5	79.5*	80.3*	90.5*	-28.2	-452.0	12.0	4.1	14.2	8.4	5.2
O=C(Nc1ncccc1O)C1CCN(S(=O)(=O)c2ccc3ccccc3c2)CC1	2.4	-0.2	4.0	-5.6	-2.8	-3.8	x	x	x	x	x
N#C/C(=C\c1ccccn1)c1nc2ccccc2s1	1.6	-4.2	-8.4	27.1	-25.9	-329.1	x	x	x	x	x
SMILES	Platelet DG rel	SENP8 block-1	SENP7 inh	SENP6 block	SENP1 inh	SENP8 block-2	SENP8 confirm	SENP6 conf	SENP7 conf	Casp3 select	Luc interf
Cc1cnc(CN(C)C(=O)C2CCC(=O)N(CCc3ccc(Cl)cc3)C2)[nH]1 (stereo unspecified)	x	x	x	x	2.2	14.9	x	x	x	x	x
O=C1C=C(c2ccc3cc[nH]c3c2)C[C@@H](c2ccc3c(c2)OCO3)C1	x	2.2	-2.0	2.7	-15.3	-9.2	x	x	x	x	x
Cc1cccc(-n2ncc3c(N4CCOCC4)ncnc32)c1	8.0	70.4*	78.6*	70.9*	1.9	14.7	77.5*	75.8*	90.8*	86.4*	60.7*
O=C(Nc1ccccc1)c1ccc(OC(=O)c2ccccc2)cc1	15.8	12.7	81.0*	53.8*	0.2	4.6	3.9	8.2	12.3	9.2	-0.1
COc1ccc(COc2ccc(S(=O)(=O)N3CCCC3)cc2C(N)=O)cc1F	-7.6	-3.2	-1.2	-3.6	1.7	7.3	x	x	x	x	x
C[C@H](CO)N1C[C@H](C)[C@@H](CN(C)S(=O)(=O)c2cn(C)cn2)OCc2cnnn2CCCC1=O	x	x	x	x	-0.9	12.5	x	x	x	x	x
COc1ccccc1OCc1nc2ccccc2n1C	1.0	-2.0	8.7	15.3	-4.5	14.0	x	x	x	x	x
CCn1c(SCC(=O)N/N=C/c2ccccc2OCC(=O)O)nnc1-c1ccccc1	3.1	1.4	-3.5	69.9*	x	x	-3.0	-0.1	-2.6	5.8	7.0
CCOc1ccc(S(=O)(=O)Nc2cc(S(=O)(=O)N3CCOCC3)ccc2OC)cc1	x	4.6	1.2	2.3	1.0	0.8	x	x	x	x	x
Cc1nnc(NCc2ccco2)s1	-8.0	-1.8	10.8	5.1	2.9	18.8	x	x	x	x	x
O=C1NC(=O)/C(=C\c2ccc(OCc3ccccc3)cc2)S1	0.3	44.6	-1.8	64.5*	2.1	15.5	16.8	33.4	-0.7	5.9	6.0
CN1CCN(S(=O)(=O)c2ccc(CNC(=O)c3ccccc3)s2)CC1	2.6	-2.3	6.2	-14.2	1.8	23.8	x	x	x	x	x
CCOC(=O)c1ccc(N(CC2CO2)S(=O)(=O)c2ccc(C)cc2)cc1 (stereo unspecified)	x	x	x	x	1.3	10.0	x	x	x	x	x
